{"data": "Measured values of several laboratories", "ABL1 T315I phosphorylated": "Tyrosine-protein kinase ABL1, phosphorylated (ABL1, Homo sapiens, UniProt P00519, T315I)", "ABL1 Q252H phosphorylated": "Tyrosine-protein kinase ABL1, phosphorylated (ABL1, Homo sapiens, UniProt P00519, Q252H)", "ABL1 Y253F phosphorylated": "Tyrosine-protein kinase ABL1, phosphorylated (ABL1, Homo sapiens, UniProt P00519, Y253F)", "ABL1 H396P non-phosphorylated": "Tyrosine-protein kinase ABL1, non-phosphorylated (ABL1, Homo sapiens, UniProt P00519, H396P)", "ABL1 F317L phosphorylated": "Tyrosine-protein kinase ABL1, phosphorylated (ABL1, Homo sapiens, UniProt P00519, F317L)", "note": "Lines come from different studies, so protocols differ."}
{"SMILES": "CNC(=O)[C@@H]1CC[C@@H](n2c(-c3ccc4cnccc4c3)nc3ccc(C(=O)NCc4cccc(C(N)=O)c4)cc32)C1", "target": "Tyrosine-protein kinase ABL1, phosphorylated (ABL1, Homo sapiens, UniProt P00519, H396P)", "test": "binding, competition with immobilised ligand", "conditions": "1 µM", "remaining binding [%]": 100}
{"SMILES": "N[C@H]1CCN(c2nccc(-c3cnn4ncccc34)n2)C1", "target": "Tyrosine-protein kinase ABL1 (ABL1, Homo sapiens, UniProt P00519, Q252H)", "test": "binding", "conditions": "1 µM", "remaining binding [%]": 59}
{"SMILES": "CC(=O)c1c(NS(C)(=O)=O)c2cc(-c3ccc(Cl)cc3)c(-c3ccc(Cl)cc3Cl)nc2n(C)c1=O", "target": "ABL1 T315I phosphorylated", "test": "cell-free assay, competition with immobilised ligand", "conditions": "1 µM", "remaining binding [%]": 93}
{"SMILES": "O=C(c1ccc(Nc2ncc(Cl)c(-c3ccc(Cl)s3)n2)cc1)N1CCC(N2CCCC2)CC1", "target": "ABL1 Q252H phosphorylated", "test": "binding, competition with immobilised ligand", "conditions": "1 µM", "remaining binding [%]": 4.2}
{"SMILES": "O=C(NCC1CCOCC1)c1n[nH]cc1NC(=O)c1c(F)cccc1F", "target": "ABL1 Y253F phosphorylated", "test": "binding, competition with immobilised ligand", "conditions": "1 µM", "remaining binding [%]": 86}
{"SMILES": "Cc1cnn2ncc(-c3ccnc(N(C)C)n3)c2c1", "target": "Tyrosine-protein kinase ABL1 (ABL1, Homo sapiens, UniProt P00519, E255K)", "test": "binding", "conditions": "1 µM", "remaining binding [%]": 100}
{"SMILES": "c1cncc(-c2cccc(Nc3nccc(NC4CCCCC4)n3)c2)c1", "target": "ABL1 Y253F phosphorylated", "test": "binding, competition with immobilised ligand", "conditions": "10 µM", "remaining binding [%]": 12}
{"SMILES": "Cc1nc(N2CC[C@@H](O)C2)ncc1-c1cc(C(F)(F)F)cc2[nH]ncc12", "target": "Tyrosine-protein kinase ABL1, phosphorylated (ABL1, Homo sapiens, UniProt P00519)", "test": "binding, competition with immobilised ligand", "conditions": "1 µM", "remaining binding [%]": 61}
{"SMILES": "O=C(NCCCN1CCOCC1)c1ccc(Nc2nccc(-c3cc4ccccc4s3)n2)cc1", "target": "ABL1 H396P non-phosphorylated", "test": "binding, competition with immobilised ligand", "conditions": "1 µM", "remaining binding [%]": 24}
{"SMILES": "C[C@@H](c1ccc(-n2cnc3c(N)ncnc32)cc1)N1CCc2nn(C)c(Cc3ccccc3)c2C1=O", "target": "Tyrosine-protein kinase ABL1, phosphorylated (ABL1, Homo sapiens, UniProt P00519, F317I)", "test": "binding, competition with immobilised ligand", "conditions": "0.1 µM", "remaining binding [%]": 62}
{"SMILES": "COc1cnc(Nc2cccc(S(N)(=O)=O)c2)nc1N1CCN(c2ccccc2)C(=O)C1", "target": "ABL1 H396P non-phosphorylated", "test": "binding, competition with immobilised ligand", "conditions": "1 µM", "remaining binding [%]": 58}
{"SMILES": "CCN1CCN(Cc2ccc(C(=O)Nc3ccc(C)c(Oc4ccc5c(c4)CC(=O)N5)c3)cc2C(F)(F)F)CC1", "target": "ABL1 Q252H phosphorylated", "test": "binding, competition with immobilised ligand", "conditions": "1 µM", "remaining binding [%]": 49}
{"SMILES": "CC1=C(C#N)[C@@H](c2ccc3[nH]nc(C)c3c2)C(C#N)=C(c2ccc(Cl)cc2)N1", "target": "ABL1 Q252H phosphorylated", "test": "cell-free assay, competition with immobilised ligand", "conditions": "1 µM", "remaining binding [%]": 100}
{"SMILES": "O=C(NCCCN1CCOCC1)c1ccc(Nc2ncc(Cl)c(-c3ccc(Cl)s3)n2)cc1", "target": "Tyrosine-protein kinase ABL1, non-phosphorylated (ABL1, Homo sapiens, UniProt P00519, T315I)", "test": "binding, competition with immobilised ligand", "conditions": "1 µM", "remaining binding [%]": 4.5}
{"SMILES": "CN([C@@H]1CCc2c(CC(=O)O)c3ccccc3n2C1)S(=O)(=O)c1ccc(F)cc1", "target": "ABL1 F317L phosphorylated", "test": "cell-free assay, competition with immobilised ligand", "conditions": "1 µM", "remaining binding [%]": 92}
{"SMILES": "CN(c1nccc(-c2cnn3ncccc23)n1)C1CC1", "target": "Tyrosine-protein kinase ABL1 (ABL1, Homo sapiens, UniProt P00519, M351T)", "test": "binding", "conditions": "1 µM", "remaining binding [%]": 100}
{"SMILES": "CCOC(=O)c1cc2cc(-c3cc(C(=O)NCc4ccc(C(=O)O)cc4)nn3C)ccc2[nH]1", "target": "ABL1 T315I phosphorylated", "test": "cell-free assay, competition with immobilised ligand", "conditions": "0.1 µM", "remaining binding [%]": 92}
{"SMILES": "O=C(c1ccc(Nc2ncc(Cl)c(-c3cc4ccccc4s3)n2)cc1)N1CCC(N2CCCC2)CC1", "target": "ABL1 T315I phosphorylated", "test": "binding, competition with immobilised ligand", "conditions": "1 µM", "remaining binding [%]": 3.3}
{"SMILES": "C=CC(=O)N1CCC(C(=O)NCC(=O)N2CCN(c3nc(-c4cnc(N)nc4C(F)F)nc(N4CCOCC4)n3)CC2)CC1", "target": "Tyrosine-protein kinase ABL1, phosphorylated (ABL1, Homo sapiens, UniProt P00519, E255K)", "test": "binding, competition with immobilised ligand", "conditions": "1 µM", "remaining binding [%]": 87}
{"SMILES": "CC(C)CC(=O)N1CCc2nc(-c3ccc(Br)cc3)nc(N(C)Cc3ccccc3)c2C1", "target": "ABL1 H396P non-phosphorylated", "test": "cell-free assay, competition with immobilised ligand", "conditions": "0.1 µM", "remaining binding [%]": 68}
{"SMILES": "O=C(Nc1c[nH]nc1C(=O)NC1CCNCC1)c1cc(F)cc(F)c1", "target": "ABL1 F317L phosphorylated", "test": "binding, competition with immobilised ligand", "conditions": "1 µM", "remaining binding [%]": 100}
{"SMILES": "CC(C)(O)c1cncc(-c2nc3ccc(F)cc3n2C2CC2)c1", "target": "Tyrosine-protein kinase ABL1, non-phosphorylated (ABL1, Homo sapiens, UniProt P00519, Q252H)", "test": "cell-free assay, competition with immobilised ligand", "conditions": "1 µM", "remaining binding [%]": 89}
{"SMILES": "c1cnn2ncc(-c3ccnc(N4CCC45COC5)n3)c2c1", "target": "Tyrosine-protein kinase ABL1 (ABL1, Homo sapiens, UniProt P00519, H396P)", "test": "binding", "conditions": "1 µM", "remaining binding [%]": 66}
